ChEMBL document CHEMBL1828535, “Synthesis and in vitro activity of novel N-3 acylated TSAO-T compounds against HIV-1 and HCV” (Eur J Med Chem, 2011)
The source made the active and inactive calls. The rule behind the calls is not given here.

Legend:
[1] = Cytotoxicity against human CEM cells after 4 days; format: cell-based; conditions: CEM (CCRF-CEM) cells
Procedure, shortened: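 CC₅₀ taken as concentration inhibiting CEM cell proliferation by 50%.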

[2] = test system: Human immunodeficiency virus 1; assay: Antiviral activity against HIV1 harboring reverse transcriptase E138K mutant infected in human CEM cells assessed as inhibition of virus-induced cytopathicity after 4 days; format: functional, organism-based; conditions: CCRF-CEM
Procedure, shortened: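 CEM cells at 4 x 10⁶ cells/mL infected with HIV-1/E138K (RT mutant strain selected under TSAO-m³T) at about 100 CCID₅₀ per mL of cell suspension. Syncytia formation scored microscopically after 4 days. EC₅₀ taken as the concentration inhibiting virus-induced cytopathicity by 50%.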

[3] = test system: Human immunodeficiency virus 2; assay: Antiviral activity against HIV2 ROD infected in human CEM cells assessed as inhibition of virus-induced cytopathicity after 4 days; format: functional, organism-based; conditions: Human immunodeficiency virus 2, ISOLATE ROD, CCRF-CEM, 96 h
Procedure, shortened: (§1)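 CEM cells at 4 x 10⁶/mL infected with HIV-1 IIIB or HIV-2 ROD at ~100 CCID₅₀ per mL of cell suspension; compound present; syncytia formation scored microscopically after 4 days; EC₅₀ = concentration inhibiting virus-induced cytopathicity by 50%.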

[4] = test system: Human immunodeficiency virus 1; assay: Antiviral activity against HIV1 3B infected in human CEM cells assessed as inhibition of virus-induced cytopathicity after 4 days; format: functional, organism-based; conditions: Human immunodeficiency virus 1, 3B, CCRF-CEM, 96 h; procedure, shortened: as §1
[5] = Chemical stability of the compound in phosphate buffered saline assessed as compound degradation after 72 hrs; format: physicochemical; conditions: buffer
Procedure, shortened: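 Compound held in PBS at 37 °C for 72 h; degradation judged by comparing LCMS spectra before and after incubation.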

Hepatitis C virus = assay: Antiviral activity against HCV2a JFH1 infected in human Huh7 cells assessed as inhibition of viral replication after 72 hrs by luciferase reporter gene assay; format: functional, organism-based, Hepacivirus hominis; conditions: JFH-1, Huh-7, 72 h
[6] = Cytotoxicity against human HuH7 cells after 72 hrs; format: cell-based, Huh-7

SMILES | CC50 at 96 h [1] [µM] | inhibition [2] | EC50 [3] [µM] | EC50 [4] [µM] | Stability [5] | EC50 (Hepatitis C virus) [µM] | CC50 at 72 h [6] [µM]
CNC(=O)CCCCn1c(=O)c(C)cn([C@@H]2O[C@H](CO[Si](C)(C)C(C)(C)C)[C@@]3(OS(=O)(=O)C=C3N)[C@H]2O[Si](C)(C)C(C)(C)C)c1=O | 10 | inactive | > 10 |  |  |  | 
Cc1cn([C@@H]2O[C@H](CO[Si](C)(C)C(C)(C)C)[C@@]3(OS(=O)(=O)C=C3N)[C@H]2O[Si](C)(C)C(C)(C)C)c(=O)n(C(=O)CCCC(=O)OC(C)(C)C)c1=O | 11 | inactive | ≥ 4 | 0.033 | Stable | 11 | > 100
Cc1cn([C@@H]2O[C@H](CO[Si](C)(C)C(C)(C)C)[C@@]3(OS(=O)(=O)C=C3N)[C@H]2O[Si](C)(C)C(C)(C)C)c(=O)[nH]c1=O | 12 | inactive | > 20 |  |  | 14 | > 100
COC(=O)n1c(=O)c(C)cn([C@@H]2O[C@H](CO[Si](C)(C)C(C)(C)C)[C@@]3(OS(=O)(=O)C=C3N)[C@H]2O[Si](C)(C)C(C)(C)C)c1=O | > 100 | inactive | ≥ 100 | 0.07 | Stable | > 100 | > 100
COC(=O)CCCC(=O)n1c(=O)c(C)cn([C@@H]2O[C@H](CO[Si](C)(C)C(C)(C)C)[C@@]3(OS(=O)(=O)C=C3N)[C@H]2O[Si](C)(C)C(C)(C)C)c1=O | 9.9 | inactive | ≥ 4 | 0.054 | Stable | 11 | > 100
Cc1cn([C@@H]2O[C@H](CO[Si](C)(C)C(C)(C)C)[C@@]3(OS(=O)(=O)C=C3N)[C@H]2O[Si](C)(C)C(C)(C)C)c(=O)n(C(=O)CCCC(=O)N(C)C)c1=O | 9.5 | inactive | ≥ 4 | 0.032 | Stable | 4.4 | > 100
Cc1cn([C@@H]2O[C@H](CO[Si](C)(C)C(C)(C)C)[C@@]3(OS(=O)(=O)C=C3N)[C@H]2O[Si](C)(C)C(C)(C)C)c(=O)n(C)c1=O | 115 | inactive | > 250 | 0.037 |  | > 100 | > 100
COC(=O)c1cccc(C(=O)n2c(=O)c(C)cn([C@@H]3O[C@H](CO[Si](C)(C)C(C)(C)C)[C@@]4(OS(=O)(=O)C=C4N)[C@H]3O[Si](C)(C)C(C)(C)C)c2=O)c1 | 14 | inactive | ≥ 4 | 0.041 | Stable | 8.2 | > 100
CSC(=O)CCCC(=O)n1c(=O)c(C)cn([C@@H]2O[C@H](CO[Si](C)(C)C(C)(C)C)[C@@]3(OS(=O)(=O)C=C3N)[C@H]2O[Si](C)(C)C(C)(C)C)c1=O | 9.9 | inactive | ≥ 4 | 0.037 | Stable | 7 | > 100
Cc1cn([C@@H]2O[C@H](CO[Si](C)(C)C(C)(C)C)[C@@]3(OS(=O)(=O)C=C3N)[C@H]2O[Si](C)(C)C(C)(C)C)c(=O)n(C(=O)OC(C)(C)C)c1=O | 26 | inactive |  |  |  |  | 
CNC(=O)CCCC(=O)n1c(=O)c(C)cn([C@@H]2O[C@H](CO[Si](C)(C)C(C)(C)C)[C@@]3(OS(=O)(=O)C=C3N)[C@H]2O[Si](C)(C)C(C)(C)C)c1=O | 9.1 | inactive | ≥ 4 | 0.059 | Stable | 12 | > 100
Cc1cn([C@@H]2O[C@H](CO[Si](C)(C)C(C)(C)C)[C@@]3(OS(=O)(=O)C=C3N)[C@H]2O[Si](C)(C)C(C)(C)C)c(=O)n(C(=O)CCCC(=O)OCc2ccccc2)c1=O | 9.2 | inactive | ≥ 4 | 0.04 | Stable | 10 | > 100
Cc1cn([C@@H]2O[C@H](CO[Si](C)(C)C(C)(C)C)[C@@]3(OS(=O)(=O)C=C3N)[C@H]2O[Si](C)(C)C(C)(C)C)c(=O)n(C(=O)C2CC2)c1=O | 11 | inactive | ≥ 4 | 0.042 | Stable | 8.5 | > 100
Cc1cn([C@@H]2O[C@H](CO[Si](C)(C)C(C)(C)C)[C@@]3(OS(=O)(=O)C=C3N)[C@H]2O[Si](C)(C)C(C)(C)C)c(=O)n(C(=O)CCCBr)c1=O | 11 | inactive | ≥ 4 | 0.052 | Stable | 43 | > 100
C[C@@]1(O)[C@H](O)[C@@H](CO)O[C@H]1n1ccc(N)nc1=O |  | inactive |  |  |  | 2.4 | > 33
Cc1cn([C@@H]2O[C@H](CO[Si](C)(C)C(C)(C)C)[C@@]3(OS(=O)(=O)C=C3N)[C@H]2O[Si](C)(C)C(C)(C)C)c(=O)n(C(=O)CCCC(=O)NCc2ccccc2)c1=O | 8.8 | inactive | ≥ 4 | 0.052 | Stable | 7.6 | > 100
Cc1cn([C@@H]2O[C@H](CO[Si](C)(C)C(C)(C)C)[C@@]3(OS(=O)(=O)C=C3N)[C@H]2O[Si](C)(C)C(C)(C)C)c(=O)n(C(=O)CCCC(N)=O)c1=O | 8.7 | inactive | ≥ 4 | 0.038 | Stable | 9 | > 100
Cc1cn([C@@H]2O[C@H](CO[Si](C)(C)C(C)(C)C)[C@@]3(OS(=O)(=O)C=C3N)[C@H]2O[Si](C)(C)C(C)(C)C)c(=O)n(C(=O)c2ccccc2)c1=O | 54 | inactive | ≥ 4 | 0.049 | Stable | 9.8 | > 100
